Test results reported in ChEMBL document CHEMBL1143324, “New N-substituted 9-azabicyclo[3.3.1]nonan-3alpha-yl phenylcarbamate analogs as sigma2 receptor ligands: synthesis, in vitro characterization, and evaluation as PET imaging and chemosensitization agents” (Bioorg Med Chem, 2009).

Columns and labels:
[1] = Displacement of [3H]RHM-1 from sigma 2-type opioid receptor in rat liver homogenates; type: tissue-based
[2] = Selectivity ratio, Ki for sigma 1 receptor in guinea pig brain homogenates to Ki for sigma 2 receptor in rat liver homogenates; type: tissue-based
[3] = biological target: Sigma non-opioid intracellular receptor 1 (Cavia porcellus, UniProt Q60492); assay: Displacement of [3H](+)-pentazocine from sigma 1-type opioid receptor in guinea pig brain homogenates; type: tissue-based
[4] = Partition coefficient, log P of the compound; type: physicochemical; settings: octanol/water
EMT6 = assay: Binding affinity to sigma 2 receptor in mouse EMT6 cell membrane homogenates; type: cell membranes; settings: tested as the 18F-labelled form
[5] = Ratio of drug level in tumor to blood of mouse EMT6 cells bearing BALB/c mouse after 30 mins; type: ADME, cell-based; settings: emt6, 0.5 h
How it was run: (§1)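 Tumor-to-tissue ratios were calculated from %ID/g values at 5 min, 30 min, 1 h and 2 h. The 18F tracer (~20 µCi, tail vein, 10% ethanol/90% water) was given to female BALB/c mice bearing s.c. EMT-6 tumors (~5×10^5 cells implanted 11 days prior; ~100-150 mg). Tissues were gamma-counted against a diluted standard of the injected dose.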

Brain [6] = assay: Biodistribution in iv dosed mouse EMT6 cells bearing BALB/c mouse brain after 1 hr; type: ADME, organism-based; settings: in vivo
How it was run: (§2)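 Female BALB/c mice were implanted s.c. in the scapular region with ~5×10^5 EMT-6 cells in PBS 11 days earlier, giving tumors of ~100-150 mg. The 18F tracer (~20 µCi per 150 µL, in 10% ethanol/90% water) was given via tail vein, and mice were killed at 5 min, 30 min, 1 h or 2 h. Tissues were weighed and gamma-counted against a diluted injected-dose standard, giving %ID/g.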

Bone = assay: Biodistribution in iv dosed mouse EMT6 cells bearing BALB/c mouse bone after 2 hrs; type: ADME, organism-based, Bone element; settings: in vivo; how it was run: as §2
[7] = Ratio of drug level in tumor to muscle of mouse EMT6 cells bearing BALB/c mouse after 1 hr; type: ADME, cell-based; settings: emt6, 1 h; how it was run: as §1
Liver [8] = assay: Biodistribution in iv dosed mouse EMT6 cells bearing BALB/c mouse liver after 30 mins; type: ADME, organism-based; settings: in vivo, 0.5 h; how it was run: as §2
[9] = Ratio of drug level in tumor to blood of mouse EMT6 cells bearing BALB/c mouse after 2 hrs; type: ADME, cell-based; settings: emt6, 2 h; how it was run: as §1
[10] = Ratio of drug level in tumor to muscle of […] EMT6 cells bearing BALB/c mouse after 5 mins; type: ADME, cell-based; settings: emt6, 5 min
[11] = Ratio of drug level in tumor to fat of mouse EMT6 cells bearing BALB/c mouse after 1 hr; type: ADME, cell-based; settings: emt6, 1 h; how it was run: as §1
[12] = Biodistribution in tumor of iv dosed mouse EMT6 cells bearing BALB/c mouse after 2 hrs; type: ADME, organism-based, Neoplasm; settings: in vivo; how it was run: as §2
[13] = Ratio of drug level in tumor to muscle of […] EMT6 cells bearing BALB/c mouse after 30 mins; type: ADME, cell-based; settings: emt6, 0.5 h
[14] = Ratio of drug level in tumor to fat of mouse EMT6 cells bearing BALB/c mouse after 30 mins; type: ADME, cell-based; settings: emt6, 0.5 h; how it was run: as §1
Muscle tissue [15] = assay: Biodistribution in iv dosed mouse EMT6 cells bearing BALB/c mouse muscle after 1 hr; type: ADME, organism-based; settings: in vivo; how it was run: as §2
[16] = Ratio of drug level in tumor to blood of mouse EMT6 cells bearing BALB/c mouse after 5 mins; type: ADME, cell-based; settings: emt6, 5 min; how it was run: as §1
Blood [17] = assay: Biodistribution in iv dosed mouse EMT6 cells bearing BALB/c mouse blood after 1 hr; type: ADME, organism-based; settings: in vivo; how it was run: as §2
Heart [18] = assay: Biodistribution in iv dosed mouse EMT6 cells bearing BALB/c mouse heart after 30 mins; type: ADME, organism-based; settings: in vivo, 0.5 h; how it was run: as §2
Kidney = assay: Biodistribution in iv dosed mouse EMT6 cells bearing BALB/c mouse kidney after 1 hr; type: ADME, organism-based; settings: in vivo; how it was run: as §2
[19] = Ratio of drug level in tumor to blood of mouse EMT6 cells bearing BALB/c mouse after 1 hr; type: ADME, cell-based; settings: emt6, 1 h; how it was run: as §1
Blood [20] = assay: Biodistribution in iv dosed mouse EMT6 cells bearing BALB/c mouse blood after 30 mins; type: ADME, organism-based; settings: in vivo, 0.5 h; how it was run: as §2
Muscle tissue [21] = assay: Biodistribution in iv dosed mouse EMT6 cells bearing BALB/c mouse muscle after 30 mins; type: ADME, organism-based; settings: in vivo, 0.5 h; how it was run: as §2
[22] = Ratio of drug level in tumor to muscle of mouse EMT6 cells bearing BALB/c mouse after 2 hrs; type: ADME, cell-based; settings: emt6, 2 h; how it was run: as §1
[23] = Biodistribution in tumor of iv dosed mouse EMT6 cells bearing BALB/c mouse after 5 mins; type: ADME, organism-based, Neoplasm; settings: in vivo; how it was run: as §2
[24] = Ratio of drug level in tumor to muscle of […] EMT6 cells bearing BALB/c mouse after 2 hrs; type: ADME, cell-based; settings: emt6, 2 h
[25] = Ratio of drug level in tumor to muscle of […] EMT6 cells bearing BALB/c mouse after 1 hr; type: ADME, cell-based; settings: emt6, 1 h
Heart [26] = assay: Biodistribution in iv dosed mouse EMT6 cells bearing BALB/c mouse heart after 5 mins; type: ADME, organism-based; settings: in vivo; how it was run: as §2
[27] = Ratio of drug level in tumor to muscle of mouse EMT6 cells bearing BALB/c mouse after 5 mins; type: ADME, cell-based; settings: emt6, 5 min; how it was run: as §1
Liver [28] = assay: Biodistribution in iv dosed mouse EMT6 cells bearing BALB/c mouse liver after 5 mins; type: ADME, organism-based; settings: in vivo; how it was run: as §2
[29] = Ratio of drug level in tumor to fat of mouse EMT6 cells bearing BALB/c mouse after 5 mins; type: ADME, cell-based; settings: emt6, 5 min; how it was run: as §1
Brain [30] = assay: Biodistribution in iv dosed mouse EMT6 cells bearing BALB/c mouse brain after 30 mins; type: ADME, organism-based; settings: in vivo, 0.5 h; how it was run: as §2
[31] = Ratio of drug level in tumor to fat of mouse EMT6 cells bearing BALB/c mouse after 2 hrs; type: ADME, cell-based; settings: emt6, 2 h; how it was run: as §1
[32] = Ratio of drug level in tumor to muscle of mouse EMT6 cells bearing BALB/c mouse after 30 mins; type: ADME, cell-based; settings: emt6, 0.5 h; how it was run: as §1
[33] = biological target: 5-hydroxytryptamine receptor 4 (Homo sapiens, UniProt Q13639); assay: Binding affinity to 5HT4 receptor
[34] = biological target: T1, 5-hydroxytryptamine receptor 3A (Homo sapiens, UniProt P46098); assay: Binding affinity to 5HT3 receptor
T1 sequence (P46098 whole entry): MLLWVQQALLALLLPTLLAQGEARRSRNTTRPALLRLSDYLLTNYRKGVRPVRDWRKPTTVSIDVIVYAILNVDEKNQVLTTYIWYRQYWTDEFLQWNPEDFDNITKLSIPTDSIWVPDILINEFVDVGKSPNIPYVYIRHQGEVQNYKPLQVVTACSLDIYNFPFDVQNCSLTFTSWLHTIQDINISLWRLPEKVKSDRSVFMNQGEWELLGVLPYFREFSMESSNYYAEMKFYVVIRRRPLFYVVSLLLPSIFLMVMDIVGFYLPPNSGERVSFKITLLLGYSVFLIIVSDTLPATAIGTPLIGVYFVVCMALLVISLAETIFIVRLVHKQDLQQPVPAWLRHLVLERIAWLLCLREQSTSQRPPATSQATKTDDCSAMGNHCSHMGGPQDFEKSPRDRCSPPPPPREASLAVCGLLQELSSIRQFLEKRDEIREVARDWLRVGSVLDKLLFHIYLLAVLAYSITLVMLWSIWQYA

Sigma non-opioid intracellular receptor 1, sequence (Q60492 whole entry): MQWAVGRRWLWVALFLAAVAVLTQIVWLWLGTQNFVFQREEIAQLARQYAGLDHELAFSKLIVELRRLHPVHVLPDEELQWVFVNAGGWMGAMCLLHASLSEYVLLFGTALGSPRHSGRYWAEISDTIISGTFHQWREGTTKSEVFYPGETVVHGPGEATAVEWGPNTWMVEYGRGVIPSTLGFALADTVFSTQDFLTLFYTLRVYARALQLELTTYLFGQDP
5-hydroxytryptamine receptor 4, sequence (Q13639 whole entry): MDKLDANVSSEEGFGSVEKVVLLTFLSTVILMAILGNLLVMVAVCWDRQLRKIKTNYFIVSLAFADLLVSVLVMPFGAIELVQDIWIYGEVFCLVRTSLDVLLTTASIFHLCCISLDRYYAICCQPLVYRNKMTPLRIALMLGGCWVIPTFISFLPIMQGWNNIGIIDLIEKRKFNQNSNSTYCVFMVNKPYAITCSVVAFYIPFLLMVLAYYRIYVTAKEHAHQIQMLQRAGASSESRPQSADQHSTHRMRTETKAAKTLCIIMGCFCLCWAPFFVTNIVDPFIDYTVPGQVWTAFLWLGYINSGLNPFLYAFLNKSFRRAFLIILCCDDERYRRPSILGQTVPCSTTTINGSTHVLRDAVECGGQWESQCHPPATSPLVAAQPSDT

Compound `C=CCN1C2CCCC1CC(OC(=O)Nc1cc(C)ccc1OC)C2` (configuration not stated) has a Ki [1] of 85.9 nM, a Ratio Ki [2] of 15 and a Ki [3] of 1260 nM. It also gave a logP [4] of 2.86.
`COc1ccc(C)cc1NC(=O)OC1CC2CCCC(C1)N2Cc1ccc(CCF)cc1` (configuration not stated) gave a Ki [1] of 0.82 nM, a Ratio Ki [2] of 2090 and a Ki [3] of 1710 nM. For the same compound, the Activity (EMT6) was 2 nM.
For `COc1ccc(C)cc1NC(=O)OC1CC2CCCC(C1)N2Cc1ccc(CC[18F])cc1` (configuration not stated), the Activity [5] was 3.67 % ID/g, the Activity (Brain [6]) was 1.55 % ID/g and the Activity (Bone) was 5.68 % ID/g. It also gave an Activity [7] of 1.92 % ID/g, an Activity (Liver [8]) of 28.5 % ID/g and an Activity [9] of 6.96 % ID/g. The Activity [10] was 0.01 % ID/g, the Activity [11] was 0.41 % ID/g and the Activity [12] was 4.08 % ID/g. For the same compound, the Activity [13] was 0.22 % ID/g, the Activity [14] was 0.45 % ID/g and the Activity (Muscle tissue [15]) was 1.92 % ID/g. It also gave an Activity [16] of 0.82 % ID/g, an Activity (Blood [17]) of 0.93 % ID/g and an Activity (Heart [18]) of 3.7 % ID/g. The Activity (Kidney) was 10.38 % ID/g, the Activity [19] was 3.86 % ID/g and the Activity (Blood [20]) was 0.99 % ID/g. It also gave an Activity (Muscle tissue [21]) of 2.9 % ID/g, an Activity [22] of 2.53 % ID/g and an Activity [23] of 1.39 % ID/g. It also gave an Activity [24] of 0.82 % ID/g, an Activity [25] of 0.42 % ID/g and an Activity (Heart [26]) of 18.49 % ID/g. The Activity [27] was 0.3 % ID/g, the Activity (Liver [28]) was 21.14 % ID/g and the Activity [29] was 0.65 % ID/g. The Activity (Brain [30]) was 2.12 % ID/g, the Activity [31] was 0.32 % ID/g and the Activity [32] was 1.32 % ID/g.
Work on `COc1ccc(C)cc1NC(=O)OC1CC2CCCC(C1)N2Cc1ccncc1` (configuration not stated) yielded a Ki [1] of 522 nM, a Ratio Ki [2] of 3 and a Ki [3] of 1560 nM. It also gave a logP [4] of 2.94.
`O=C(CCCN1CCC(O)(c2ccc(Cl)cc2)CC1)c1ccc(F)cc1` [HALOPERIDOL] showed a logP [4] of 3.36.
Compound `COc1ccc(C)cc1NC(=O)OC1CC2CCCC(C1)N2CCc1ccc(CCF)cc1` (configuration not stated) has a Ki [1] of 276 nM, a Ratio Ki [2] of 10 and a Ki [3] of 2630 nM. For the same compound, the logP [4] was 3.69.
With `COc1ccc(C)cc1NC(=O)OC1CC2CCCC(C1)N2Cc1ccc(N(C)C)cc1` (configuration not stated) the Ki [1] was 2.58 nM, the Ratio Ki [2] was 557 and the Ki [3] was 1440 nM. It also gave a logP [4] of 3.02.
With `COc1ccc(C)cc1NC(=O)OC1CC2CCCC(C1)N2Cc1ccc(SC)cc1` (configuration not stated) the Ki [1] was 8190 nM, the Ki [3] was 2020 nM and the logP [4] was 3.92.
`COc1ccc(C)cc1NC(=O)OC1CC2CCCC(C1)N2CCc1ccc(N(C)C)cc1` (configuration not stated) showed a Ki [1] of 195 nM, a Ratio Ki [2] of 10 and a Ki [3] of 1870 nM. It also gave a logP [4] of 3.36.
With `CCn1c(=O)n(C(=O)NC2CC3CCC(C2)N3C)c2ccccc21` (configuration not stated) the Ki [33] was 13 nM, the Ki [1] was 32 nM and the Ki [34] was 1 nM. The Ki [3] was 6300 nM.
Work on `COc1ccc(C)cc1NC(=O)OC1CC2CCCC(C1)N2Cc1cccnc1` (configuration not stated) yielded a Ki [1] of 184 nM, a Ratio Ki [2] of 13 and a Ki [3] of 2350 nM. It also gave a logP [4] of 2.7.
`COc1ccc(C)cc1NC(=O)OC1CC2CCCC(C1)N2Cc1ccccc1` (configuration not stated) gave a Ki [33] greater than 1000 nM, a Ki [1] of 3.1 nM and a Ki [34] greater than 1000 nM.
`COc1ccc(C)cc1NC(=O)OC1CC2CCCC(C1)N2CCF` (configuration not stated) showed a Ki [1] of 143 nM, a Ratio Ki [2] of 14 and a Ki [3] of 2000 nM. For the same compound, the logP [4] was 2.85.
`COc1ccc(CCN2C3CCCC2CC(OC(=O)Nc2cc(C)ccc2OC)C3)cc1` (configuration not stated) gave a Ki [1] of 126 nM, a Ratio Ki [2] of 4 and a Ki [3] of 447 nM. For the same compound, the logP [4] was 3.22.
Compound `COc1ccc(C)cc1NC(=O)OC1CC2CCCC(C1)N2Cc1ccc(F)nc1` (configuration not stated) has a Ki [1] of 572 nM, a Ratio Ki [2] of 4 and a Ki [3] of 2510 nM. The logP [4] was 3.21.
Work on `COc1ccc(CN2C3CCCC2CC(OC(=O)Nc2cc(C)ccc2OC)C3)cc1` (configuration not stated) yielded a Ki [1] of 40.7 nM, a Ratio Ki [2] of 8 and a Ki [3] of 323 nM. It also gave a logP [4] of 3.3.
In the case of `COc1ccc(C)cc1C(=O)NCCCCN1CCc2cc(OO)c(OO)cc2C1`, the Ki [1] is reported as 10.3 nM and the Ki [3] is reported as 3080 nM.
